This note sets out measurements from ChEMBL document CHEMBL4392863, “Spongian Diterpenes Including One with a Rearranged Skeleton from the Marine Sponge Spongia officinalis” (J Nat Prod, 2019).

Series [1] is described as follows: Cytotoxicity against mouse RAW264.7 cells assessed as reduction in cell viability incubated for 24 hrs by MTT assay. It counts as cell-based. (Tetrazolium dyes change colour on reduction, which living cells bring about.)
A further series has as its system RAW264.7. As to the kind of experiment: Anti-inflammatory activity in mouse RAW264.7 cells assessed as inhibition of LPS-induced NO production pre-incubated for 2 hrs before LPS stimulation for 24 hrs by nitrate/nitrite assay. It counts as functional, cell-based. The method, boiled down:
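LPS-stimulated RAW264.7 macrophages were used following an earlier published protocol. Compounds from 30 mM DMSO stocks were diluted at room temperature to final test concentrations of 1−60 μM. NG-methyl-L-arginine acetate salt in DMSO served as the positive control. Inhibition of nitric oxide production was expressed as IC50.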

pIC50: −log10 of the molar value.

For `CO[C@@H]1O[C@H](OC)C2=C1CC[C@H]1[C@@]2(CO)CC[C@@H]2[C@]1(C)CC(=O)[C@H](O)[C@]2(C)CO`, in series [1], the cytotoxic concentration (CC50) (commonly the concentration giving 50% cytotoxicity) at 24 h is greater than 60 µM. The pIC50 – broadly, the negative decadic logarithm of the IC50, by convention in mol/L – with RAW264.7 was 4.66.

For the compound `C[C@]12[C@@H](O)[C@]3(O)C(=O)OC[C@]3(C)[C@@H]1CC[C@@]1(CO)c3cocc3CC[C@@H]12`, the CC50 at 24 h in series [1] is greater than 60 µM. Further, in the series on RAW264.7, the pIC50 is 4.49.

In the case of `C[C@]12C[C@@H](O)C(=O)[C@](C)(CO)[C@@H]1CC[C@@]1(CO)c3cocc3CC[C@@H]12`, in series [1], the CC50 at 24 h was greater than 60 µM. In addition, in the series on RAW264.7, the pIC50 was less than 4.22.

Turning to `C[C@]12CC(=O)[C@H](O)[C@](C)(CO)[C@@H]1CC[C@@]1(CO)c3cocc3CC[C@@H]12`, the half-maximal cytotoxic concentration (CC50) at 24 h in series [1] was greater than 60 µM. Moreover, the pIC50 with RAW264.7 was 4.70.

`CC(=O)OC[C@@]12CC[C@@H]3[C@](C)(CC(=O)[C@@H](O)[C@]3(C)CO)[C@H]1CCc1cocc12`: the CC50 at 24 h in series [1] is greater than 60 µM. The pIC50 in the series with RAW264.7 is 4.92.

Turning to `CC(=O)OC[C@@]12CC[C@@H]3[C@](C)(CC(=O)[C@H](O)[C@]3(C)CO)[C@H]1CCc1cocc12`, in series [1], the CC50 at 24 h is greater than 60 µM. Also, the pIC50 in the series on RAW264.7 was 4.82.

For the compound `CCO[C@H]1OC(=O)C2=C1[C@]1(CO)CC[C@@H]3[C@](C)(CC(=O)[C@H](O)[C@]3(C)CO)[C@H]1CC2`, the CC50 at 24 h in series [1] is greater than 60 µM. Moreover, the pIC50 in the series on RAW264.7 was 4.92.

`CNC(=N)NCCC[C@H](N)C(=O)O` [TILARGININE ACETATE]: the pIC50 in the series on RAW264.7 was 4.77.
